Reference: ChEMBL document CHEMBL1154573, “New 7,20:14,20-diepoxy ent-kauranoids from Isodon xerophilus” (J Nat Prod, 2000)
≈ marks a conversion by molar mass, not a printed value.

Tests used:
Assay type in all cases: functional, cell-based
K562 = test: Cytotoxicity against human K562 cells after 48 hrs by MTT assay; settings: K562, 48 h
Procedure, shortened: (§1)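 MTT reduction assay. Cells in log-phase growth were seeded at 4 × 10⁴ cells/mL and exposed in four replicates to drug at 10⁻⁴–10⁻⁸ mol/L for 48 h at 37 °C in humidified 5% CO₂. MTT (5 mg/mL solution) was then added for a further 4 h. Formazan was dissolved in 10% SDS–5% isobutanol–HCl for 12 h at room temperature. OD was read at 570 and 630 nm, and IC50 was derived. Negative controls were saline or 1% or 0.1% DMSO.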

HL-60 = test: Cytotoxicity against human HL60 cells after 48 hrs by MTT assay; settings: HL-60, 48 h; procedure, shortened: as §1
MKN-28 = test: Cytotoxicity against human MKN28 cells after 48 hrs by MTT assay; settings: MKN-28, 48 h; procedure, shortened: as §1
[1] = Cytotoxicity against human HCT cells after 48 hrs by MTT assay; procedure, shortened: as §1

| SMILES | IC50 (K562) | IC50 (HL-60) | IC50 (MKN-28) | IC50 [1] |
| --- | --- | --- | --- | --- |
| C=C1C(=O)[C@@]23[C@@H]4O[C@H]5O[C@@]2(O)[C@@H](O)[C@@H]2C(C)(C)CCC[C@]52[C@@H]3[C@@H](O)C[C@@H]14 [MACROCALIN B] | 8.07 µg/mL (≈ 22.3 µM) | 2.05 µg/mL (≈ 5.66 µM) | 1.68 µg/mL (≈ 4.64 µM) |  |
| O=C1c2c(O)ccc(O)c2C(=O)c2c(NCCNCCO)ccc(NCCNCCO)c21 [MITOXANTRONE] | 0.0334 µg/mL (≈ 0.0751 µM) | 0.29 µg/mL (≈ 0.652 µM) | 0.02 µg/mL (≈ 0.045 µM) | 1.54 µg/mL (≈ 3.46 µM) |
| C=C1C(=O)[C@@]23[C@@H]4O[C@H]5O[C@@]2(O)[C@@H](O)[C@@H]2C(C)(C)CCC[C@]52[C@@H]3[C@@H](OC(C)=O)C[C@@H]14 [XEROPHILUSIN A] | 2.22 µg/mL (≈ 5.49 µM) | 0.45 µg/mL (≈ 1.11 µM) | 0.12 µg/mL (≈ 0.297 µM) |  |
| C=C1C(=O)[C@@]23[C@@H]4O[C@H]5O[C@@]2(O)[C@@H](O)[C@@H]2C(C)(C)CCC[C@]52[C@@H]3CC[C@@H]14 [XEROPHILUSIN B] | 0.73 µg/mL (≈ 2.11 µM) | 0.29 µg/mL (≈ 0.837 µM) | 0.17 µg/mL (≈ 0.491 µM) |  |
